Tests used:
P388 [1] = test: Antitumor activity against mouse P388 cells allografted in CDF/BDF mouse assessed as survival time at 37.5 mg/kg, ip administered as qd on day 5, 9, 13; type: functional; conditions: route intraperitoneal
L1210 [2] = test: Selectivity ratio of ED50 for inhibition of DNA synthesis in mouse L1210 cells to ED50 for inhibition of RNA synthesis in mouse L1210 cells; type: functional
Summary of the method: (§1)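 L1210 leukemia cells. Drugs were first dissolved in Me2SO to a final 1% Me2SO in the assay medium. Inhibition of DNA and RNA synthesis was measured separately and reported as ED50 (50% inhibitory dose, μM). Selectivity is the ratio of the DNA ED50 to the RNA ED50.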

L1210 [3] = test: Inhibition of DNA synthesis in mouse L1210 cells; type: functional; conditions: read-out: ED50 (the source's name); summary of the method: as §1
Calf thymus DNA = test: Binding affinity to calf thymus DNA assessed as change in melting temperature; type: nucleic-acid assay; conditions: Bos taurus
Summary of the method: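 Drug first dissolved in Me2SO to a final 5% Me2SO in the assay medium. DNA binding is read as the shift in DNA melting temperature (ΔTm). ΔTm below 1 is taken as insignificant binding.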

L1210 [4] = test: Inhibition of RNA synthesis in mouse L1210 cells; type: functional; conditions: read-out: ED50 (the source's name); summary of the method: as §1
P388 [5] = test: Antitumor activity against mouse P388 cells allografted in CDF/BDF mouse assessed as survival time at 1.56 mg/kg, ip administered as qd for 1 to 9 days relative to control; type: functional; conditions: route intraperitoneal
P388 [6] = test: Antitumor activity against ip dosed mouse P388 cells allografted in CDF/BDF mouse assessed as survival time administered as qd for 1 to 9 days relative to control; type: functional
P388 [7] = test: Antitumor activity against mouse P388 cells allografted in CDF/BDF mouse assessed as survival time at 4 mg/kg, ip administered as qd for 1 to 9 days relative to control; type: functional; conditions: route intraperitoneal
Rattus norvegicus = organism: Rattus norvegicus; test: Cardiotoxicity in rat assessed as minimum cumulative cardiotoxic dose by Zbinden test; type: toxicity, organism-based; conditions: in vivo
Summary of the method: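 Zbinden cardiotoxicity assay in rats. Drug was given cumulatively, with ECG monitoring. Value is the minimum total dose (mg/kg) that causes significant ECG alterations.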

Salmonella typhimurium [8] = test: Mutagenicity in Salmonella typhimurium TA98 assessed as number of revertants by Ames test in presence of microsomal activation; type: toxicity, organism-based; conditions: salmonella enterica subsp. enterica serovar typhimurium
Summary of the method: (§2)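 Ames plate test using Salmonella typhimurium tester strain TA98. Compounds were tested over dose ranges of 0-20 to 0-100 µg/plate, depending on the compound, and the toxicity level per plate was noted. Mutagenicity is expressed as revertants produced per nmol of compound.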

Salmonella typhimurium [9] = test: Mutagenicity in Salmonella typhimurium TA98 assessed as number of revertants by Ames test in absence of microsomal activation; type: toxicity, organism-based; conditions: salmonella enterica subsp. enterica serovar typhimurium; summary of the method: as §2
Salmonella typhimurium [10] = test: Toxicity in Salmonella typhimurium TA98 assessed as concentration required to cause mortality per plate; type: organism-based; conditions: salmonella enterica subsp. enterica serovar typhimurium
Summary of the method: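 Ames plate test with Salmonella typhimurium tester strain TA98. Compounds were tested over ranges from 0–20 up to 0–100 µg/plate, depending on compound. The toxicity level is reported in µg/plate.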

P388 [11] = test: Antitumor activity against mouse P388 cells allografted in CDF/BDF mouse assessed as survival time at 3.13 mg/kg, ip administered as qd for 1 to 9 days relative to control; type: functional; conditions: route intraperitoneal
P388 [12] = test: Antitumor activity against mouse P388 cells allografted in CDF/BDF mouse assessed as survival time at 6.25 mg/kg, ip administered as qd for 1 to 9 days relative to control; type: functional; conditions: route intraperitoneal
P388 [13] = test: Antitumor activity against mouse P388 cells allografted in CDF/BDF mouse assessed as survival time at 8 mg/kg, ip administered as qd on day 5, 9, 13; type: functional; conditions: route intraperitoneal
P388 [14] = test: Antitumor activity against mouse P388 cells allografted in CDF/BDF mouse assessed as survival time at 0.78 mg/kg, ip administered as qd for 1 to 9 days relative to control; type: functional; conditions: route intraperitoneal
P388 [15] = test: Antitumor activity against mouse P388 cells allografted in CDF/BDF mouse assessed as survival time at 18.8 mg/kg, ip administered as qd on day 5, 9, 13; type: functional; conditions: route intraperitoneal
P388 [16] = test: Antitumor activity against mouse P388 cells allografted in CDF/BDF mouse assessed as survival time at 18 mg/kg, ip administered as qd on day 5, 9, 13; type: functional; conditions: route intraperitoneal
P388 [17] = test: Antitumor activity against mouse P388 cells allografted in CDF/BDF mouse assessed as survival time at 12.5 mg/kg, ip administered as qd for 1 to 9 days relative to control; type: functional; conditions: route intraperitoneal
P388 [18] = test: Antitumor activity against mouse P388 cells allografted in CDF/BDF mouse assessed as survival time at 3.12 mg/kg, ip administered as qd for 1 to 9 days relative to control; type: functional; conditions: route intraperitoneal
P388 [19] = test: Antitumor activity against mouse P388 cells allografted in CDF/BDF mouse assessed as survival time at 25 mg/kg, ip administered as qd for 1 to 9 days relative to control; type: functional; conditions: route intraperitoneal
[20] = Aqueous solubility of the compound; type: physicochemical; conditions: water
[21] = Aqueous solubility of the compound using 10% propylene glycol vehicle; type: physicochemical; conditions: 10% propylene glycol in water
P388 [22] = test: Antitumor activity against mouse P388 cells allografted in CDF/BDF mouse assessed as survival time at 25 mg/kg, ip administered as qd on day 5, 9, 13; type: functional; conditions: route intraperitoneal

Structure (SMILES) | Ratio ED50 (L1210 [2]) | EC50 (L1210 [3]) [nM] | ΔTm (Calf thymus DNA) [°C] | EC50 (L1210 [4]) [nM] | Activity (Salmonella typhimurium [8]) [nmol⁻¹] | Activity (Salmonella typhimurium [9]) | further results
COc1cccc2c1C(=O)c1c(O)c3c(c(O)c1C2=O)C[C@@](O)(C(O)CO)C[C@@H]3O[C@H]1C[C@H](NCc2ccccc2)[C@H](O)[C@H](C)O1.Cl (some centres not stated) | 4.8 | 1400 | 7.6 | 290 |  |  | T/C (P388 [1]): 135%; T/C (P388 [5]): 176%
CCCCCCCCCCN[C@H]1C[C@H](O[C@H]2C[C@](O)(C(C)=O)Cc3c(O)c4c(c(O)c32)C(=O)c2c(OC)cccc2C4=O)O[C@@H](C)[C@H]1O.Cl | 1.3 | 3300 | 7 | 2600 |  |  | T/C (P388 [6]): <125%
CCN(CC)[C@H]1C[C@H](O[C@H]2C[C@](O)(C(C)=O)Cc3c(O)c4c(c(O)c32)C(=O)c2c(OC)cccc2C4=O)O[C@@H](C)[C@H]1O.Cl | 5.2 | 670 | 13.6 | 130 |  |  | T/C (P388 [7]): 178%
COc1cccc2c1C(=O)c1c(O)c3c(c(O)c1C2=O)C[C@@](O)(C(=O)CO)C[C@@H]3O[C@H]1C[C@H](N(C)C)[C@H](O)[C@H](C)O1.Cl | 5.2 | 620 | 17.5 | 120 | 1 | Non-toxic | MTC (Rattus norvegicus): 6 mg/kg; Activity (Salmonella typhimurium [10]): 20 µg
COc1cccc2c1C(=O)c1c(O)c3c(c(O)c1C2=O)C[C@@](O)(C(=O)CO)C[C@@H]3O[C@H]1C[C@H](N2CCCCC2)[C@H](O)[C@H](C)O1.Cl | 17.5 | 700 | 15.4 | 40 | 1 | Non-toxic | Activity (Salmonella typhimurium [10]): 20 µg; T/C (P388 [11]): 190%
COc1cccc2c1C(=O)c1c(O)c3c(c(O)c1C2=O)C[C@@](O)(C(C)O)C[C@@H]3O[C@H]1C[C@H](NCc2ccccc2)[C@H](O)[C@H](C)O1.Cl (some centres not stated) | 5.3 | 1700 | 6.25 | 320 |  |  | T/C (P388 [12]): 221%
CCCCCCCCCCN(CCCCCCCCCC)[C@H]1C[C@H](O[C@H]2C[C@](O)(C(C)=O)Cc3c(O)c4c(c(O)c32)C(=O)c2c(OC)cccc2C4=O)O[C@@H](C)[C@H]1O.Cl | 2.1 | 280000 | 0.1 | 130000 |  |  | T/C (P388 [6]): <125%
CCN(CC)[C@H]1C[C@H](O[C@H]2C[C@](O)(C(=O)CO)Cc3c(O)c4c(c(O)c32)C(=O)c2c(OC)cccc2C4=O)O[C@@H](C)[C@H]1O.Cl | 3.3 | 700 | 14.6 | 210 |  |  | T/C (P388 [11]): 171%
COc1cccc2c1C(=O)c1c(O)c3c(c(O)c1C2=O)C[C@@](O)(C(C)=O)C[C@@H]3O[C@H]1C[C@H](N)[C@H](O)[C@H](C)O1 [DAUNORUBICIN] |  | 660 |  | 330 | 100 |  | T/C (P388 [13]): 132%; MTC (Rattus norvegicus): 14 mg/kg; Activity (Salmonella typhimurium [10]): 5 µg; T/C (P388 [14]): 160%
COc1cccc2c1C(=O)c1c(O)c3c(c(O)c1C2=O)C[C@@](O)(C(=O)CO)C[C@@H]3O[C@H]1C[C@H](N)[C@H](O)[C@H](C)O1 [DOXORUBICIN] | 2.6 | 1500 | 13.4 | 580 |  |  | T/C (P388 [13]): 159%; MTC (Rattus norvegicus): 11 mg/kg; T/C (P388 [14]): 197%
COc1cccc2c1C(=O)c1c(O)c3c(c(O)c1C2=O)C[C@@](O)(C(=O)CO)C[C@@H]3O[C@H]1C[C@H](NCc2ccccc2)[C@H](O)[C@H](C)O1.Cl | 7.2 | 650 | 11.3 | 90 |  |  | T/C (P388 [15]): 190%; T/C (P388 [11]): 185%
COc1cccc2c1C(=O)c1c(O)c3c(c(O)c1C2=O)C[C@@](O)(C(O)CO)C[C@@H]3O[C@H]1C[C@H](N2CCCCC2)[C@H](O)[C@H](C)O1.Cl (some centres not stated) | 7.2 | 720 | 12.5 | 100 |  |  | T/C (P388 [16]): 143%; T/C (P388 [5]): 157%
COc1cccc2c1C(=O)c1c(O)c3c(c(O)c1C2=O)C[C@@](O)(C(C)=O)C[C@@H]3O[C@H]1C[C@H](NC(C)C)[C@H](O)[C@H](C)O1.Cl | 3.4 | 1100 | 10.6 | 320 |  |  | T/C (P388 [17]): 199%
COc1cccc2c1C(=O)c1c(O)c3c(c(O)c1C2=O)C[C@@](O)(C(C)=O)C[C@@H]3O[C@H]1C[C@H](NCc2ccccc2)[C@H](O)[C@H](C)O1.Cl | 9.4 | 1600 | 10.2 | 170 | 0.5 | Non-toxic | T/C (P388 [18]): 185%; T/C (P388 [15]): 184%
COc1cccc2c1C(=O)c1c(O)c3c(c(O)c1C2=O)C[C@@](O)(C(C)=O)C[C@@H]3O[C@H]1C[C@H](N(C)C)[C@H](O)[C@H](C)O1.Cl | 10.4 | 670 |  | 64 | 0 | Non-toxic | MTC (Rattus norvegicus): 11 mg/kg; Activity (Salmonella typhimurium [10]): 20 µg
COc1cccc2c1C(=O)c1c(O)c3c(c(O)c1C2=O)C[C@@](O)(C(C)=O)C[C@@H]3O[C@H]1C[C@H](N(Cc2ccccc2)Cc2ccccc2)[C@H](O)[C@H](C)O1.Cl | >10 | > 100000 | 1.35 | 10000 | 0.5 | Non-toxic | T/C (P388 [19]): 259%; T/C (P388 [1]): 209%; MTC (Rattus norvegicus): 125 mg/kg; solubility [20]: 200 µg/mL; solubility [21]: > 36000 µg/mL
COc1cccc2c1C(=O)c1c(O)c3c(c(O)c1C2=O)C[C@@](O)(C(C)O)C[C@@H]3O[C@H]1C[C@H](N(Cc2ccccc2)Cc2ccccc2)[C@H](O)[C@H](C)O1.Cl (some centres not stated) | 29.1 | 220000 | 0.6 | 7600 | 0.5 | Non-toxic | T/C (P388 [22]): 183%; T/C (P388 [17]): 231%
COc1cccc2c1C(=O)c1c(O)c3c(c(O)c1C2=O)C[C@@](O)(C(=O)CO)C[C@@H]3O[C@H]1C[C@H](N(Cc2ccccc2)Cc2ccccc2)[C@H](O)[C@H](C)O1.Cl | 22.8 | 110000 | 0 | 4800 |  |  | T/C (P388 [12]): 175%

Reference: ChEMBL document CHEMBL3244252, “Adriamycin analogues. 3. Synthesis of N-alkylated anthracyclines with enhanced efficacy and reduced cardiotoxicity” (J Med Chem, 1979)
